Calls of active or inactive are those of the source. The rule behind the calls is not given here.
Key:
[1] = Stability of compound; type: physicochemical
[2] = molecular target: Glutamate dehydrogenase 1, mitochondrial (Bos taurus) (UniProt P00366); experiment: Inhibition of bovine GDH using glutamate as substrate preincubated for 0.5 hrs followed by substrate addition and further incubated for 1 hr in presence of NADP+ by EZMTT reagent based assay
[3] = Metabolic stability in mouse liver microsomes assessed as parent compound remaining measured for 2 hrs by HPLC analysis; type: ADME, Microsome; details: read-out: Stability
Summary of the method: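 Compound is incubated with mouse liver microsomes for 2 h. The parent level remaining is quantified by HPLC, with coumarin as the reference control.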

HCT-116 [4] = experiment: Antiproliferative activity against human HCT-116 cells assessed as inhibition of cell growth by measuring fold improvement in IC50 incubated for 5 days by EZMTT assay relative to control; type: functional; details: time 5 day
[5] = molecular target: T1, Glutaminase kidney isoform, mitochondrial (Homo sapiens, UniProt O94925); experiment: Binding affinity to wild type human KGA assessed as covalent bond formation by measuring dissociation constant by biomolecular interaction assay
T1 sequence (O94925 whole entry): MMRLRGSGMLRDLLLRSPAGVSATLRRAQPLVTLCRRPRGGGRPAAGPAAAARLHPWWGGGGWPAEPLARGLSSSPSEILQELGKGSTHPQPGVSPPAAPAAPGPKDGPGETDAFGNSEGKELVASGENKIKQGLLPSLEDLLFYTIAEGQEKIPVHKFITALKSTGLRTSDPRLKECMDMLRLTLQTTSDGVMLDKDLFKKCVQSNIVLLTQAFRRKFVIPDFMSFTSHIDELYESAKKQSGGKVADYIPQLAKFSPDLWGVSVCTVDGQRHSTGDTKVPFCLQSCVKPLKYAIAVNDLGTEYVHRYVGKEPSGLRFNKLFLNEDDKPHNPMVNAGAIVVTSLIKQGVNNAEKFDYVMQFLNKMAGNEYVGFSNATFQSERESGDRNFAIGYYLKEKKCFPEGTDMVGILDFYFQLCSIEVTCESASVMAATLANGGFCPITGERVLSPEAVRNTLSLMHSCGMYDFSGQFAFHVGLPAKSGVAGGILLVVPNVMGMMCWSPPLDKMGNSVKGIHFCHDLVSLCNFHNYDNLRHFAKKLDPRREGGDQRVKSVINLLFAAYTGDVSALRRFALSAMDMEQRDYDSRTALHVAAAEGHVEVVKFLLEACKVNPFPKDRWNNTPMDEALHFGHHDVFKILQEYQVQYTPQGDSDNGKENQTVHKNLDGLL

[6] = Half life in ICR mouse at […], iv measured for 24 hrs by HPLC analysis; type: ADME, organism-based; details: in vivo
[7] = Clearance in ICR mouse at […], iv measured for 24 hrs by HPLC analysis; type: ADME, organism-based; details: in vivo
A549 [8] = experiment: Inhibition of colony formation in human A549 cells assessed as reduction in number and size of colonies incubated for 14 days by crystal violet staining based assay; type: functional, cell-based; details: dose 1-5 µM, time 14.0 day
A549 [9] = experiment: Induction of ROS production in human A549 cells at 5 to 10 uM incubated for 12 hrs by dichlorodihydro-fluorescein diacetate probe based fluorescence microscopic analysis; type: functional, cell-based; details: dose 5-10 µM
HCT-116 [10] = experiment: Antiproliferative activity against human HCT-116 cells assessed as growth rate at 3 uM measured after 2 to 24 hrs by EZMTT assay (reference value: 100%); type: functional; details: for growth at 3 µM: Homo sapiens, HCT-116, time 2-24 hrs, read-out: Activity
H22 = experiment: Antiproliferative activity against mouse H22 cells assessed as inhibition of cell growth by measuring fold improvement in IC50 incubated for 5 days by EZMTT assay relative to control; type: functional; details: time 5 day
HCT-116 [11] = experiment: Antiproliferative activity against human HCT-116 cells assessed as growth rate at 10 uM measured after 2 to 24 hrs by EZMTT assay (reference value: 100%); type: functional; details: for growth at 10 µM: Homo sapiens, HCT-116, time 2-24 hrs, read-out: Activity
Homo sapiens [12] = species: Homo sapiens; experiment: Inhibition of biotinylated N-[6-[4-[5-[[2-(2-pyridyl)acetyl]amino]-1,3,4-thiadiazol-2-yl]butyl]pyridazin-3-yl]-2-[3-(trifluoromethoxy)phenyl]acetamide binding to human KGA K320A mutant by biomolecular interaction assay; details: dose 0-3 µM
[13] = molecular target: T1, Glutaminase kidney isoform, mitochondrial; experiment: Inhibition of human KGA using glutamine as substrate preincubated for 0.5 hrs followed by substrate addition and measured after 4 hrs by EZMTT reagent based assay
[14] = molecular target: T2, Glutaminase kidney isoform, mitochondrial (Homo sapiens) (UniProt O94925); experiment: Inhibition of biotinylated N-[6-[4-[5-[[2-(2-pyridyl)acetyl]amino]-1,3,4-thiadiazol-2-yl]butyl]pyridazin-3-yl]-2-[3-(trifluoromethoxy)phenyl]acetamide binding to wild type human KGA at >300 nM by biomolecular interaction assay
T2 sequence (whole entry): T1 sequence (O94925 whole entry)

Homo sapiens [15] = species: Homo sapiens; experiment: Covalent inhibition of human KGA K320A mutant using glutamine as substrate at 10 uM preincubated for 0.5 hrs followed by substrate addition and measured after 4 hrs by EZMTT reagent based assay; details: time 4.5 hrs
Summary of the method: (§1)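 Human KGA, either wild-type or the K320A mutant, is pre-incubated with or without compound at 10 μM before the enzyme activity assay.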

HCT-116 [16] = experiment: Antiproliferative activity against human HCT-116 cells assessed as growth rate at 1 uM measured after 2 to 24 hrs by EZMTT assay (reference value: 100%); type: functional; details: for growth at 1 µM: Homo sapiens, HCT-116, time 2-24 hrs, read-out: Activity
[17] = molecular target: T2, Glutaminase kidney isoform, mitochondrial (Homo sapiens); experiment: Covalent inhibition of wild type human KGA using glutamine as substrate at 10 uM preincubated for 0.5 hrs followed by substrate addition and measured after 4 hrs by EZMTT reagent based assay; details: time 4.5 hrs; summary of the method: as §1
Homo sapiens [18] = species: Homo sapiens; experiment: Binding affinity to alanine residue of human KGA K320A mutant assessed as covalent bond formation

Chain of Glutamate dehydrogenase 1, mitochondrial (Bos taurus) (P00366 whole entry): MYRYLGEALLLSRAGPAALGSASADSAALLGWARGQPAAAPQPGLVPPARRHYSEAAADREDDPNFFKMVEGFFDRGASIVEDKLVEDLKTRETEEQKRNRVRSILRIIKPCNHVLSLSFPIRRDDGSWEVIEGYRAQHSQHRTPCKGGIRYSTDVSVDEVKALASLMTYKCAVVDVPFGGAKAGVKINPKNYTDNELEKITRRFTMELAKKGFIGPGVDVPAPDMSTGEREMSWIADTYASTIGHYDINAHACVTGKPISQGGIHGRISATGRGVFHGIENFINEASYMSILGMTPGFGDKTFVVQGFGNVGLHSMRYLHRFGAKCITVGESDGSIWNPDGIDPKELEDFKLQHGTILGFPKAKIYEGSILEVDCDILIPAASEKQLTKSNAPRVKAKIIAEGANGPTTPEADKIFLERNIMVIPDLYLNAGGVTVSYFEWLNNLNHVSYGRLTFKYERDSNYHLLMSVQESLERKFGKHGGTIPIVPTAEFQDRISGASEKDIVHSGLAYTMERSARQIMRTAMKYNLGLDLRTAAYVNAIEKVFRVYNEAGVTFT

In the case of `C=C(C(=O)Nc1ccc(CCCCc2nnc(NC(=O)Cc3ccccn3)[se]2)nn1)c1cccc(OC(F)(F)F)c1`, the Stability [1] is reported as “Unstable” and the inhibition [2] is reported as “inactive”.
In the case of `O=c1ccc2ccccc2o1` [COUMARIN], the remaining at 2 h [3] is reported as 61%.
For `C=CC(=O)Nc1ccc(CCCCc2nnc(NC(=O)Cc3ccccn3)s2)nn1`, the Stability [1] was “Unstable” and the inhibition [2] was “inactive”.
With `O=C(/C=C/c1ccc2c(c1)OCO2)Nc1ccc(CCCCc2nnc(NC(=O)Cc3ccccn3)s2)nn1` the “fold change (FC)” value (HCT-116 [4]) was 3, the Kd [5] was no more than 0.001 nM and the half-life [6] was 3.37 h. The clearance [7] was 582 mL/min/kg, the inhibition (A549 [8]) was “Dose-Dependent Effect” and the Activity (A549 [9]) was “Active”. The Stability [1] was “Stable”, the growth at 3 µM (HCT-116 [10]) was 7.6% and the “fold change (FC)” value (H22) was 30. The remaining at 2 h [3] was 83%, the growth at 10 µM (HCT-116 [11]) was 6.1% and the inhibition (Homo sapiens [12]) was “Dose-Dependent Effect”. For the same compound, the IC50 [13] was 28 nM, the inhibition [14] was “Active” and the inhibition (Homo sapiens [15]) was “inactive”. For the same compound, the growth at 1 µM (HCT-116 [16]) was 11.9%, the inhibition [17] was 100% and the Activity (Homo sapiens [18]) was “inactive”. For the same compound, the inhibition [2] was “inactive”.
Work on `O=C(/C=C/c1ccc2c(c1)OCO2)Nc1ccc(CCCCc2nnc(NC(=O)Cc3ccccn3)[se]2)nn1` yielded a Kd [5] of no more than 0.001 nM, a half-life [6] of 4.89 h and a clearance [7] of 327 mL/min/kg. The inhibition (A549 [8]) was “Dose-Dependent Effect”, the Activity (A549 [9]) was “Active” and the Stability [1] was “Stable”. It also gave a growth at 3 µM (HCT-116 [10]) of 6%, a remaining at 2 h [3] of 74% and a growth at 10 µM (HCT-116 [11]) of 6.3%. For the same compound, the inhibition (Homo sapiens [12]) was “Dose-Dependent Effect”, the IC50 [13] was 50 nM and the inhibition [14] was “Active”. For the same compound, the inhibition (Homo sapiens [15]) was “inactive”, the growth at 1 µM (HCT-116 [16]) was 14.3% and the inhibition [17] was 100%. For the same compound, the Activity (Homo sapiens [18]) was “inactive” and the inhibition [2] was “inactive”.
For `C=CC(=O)Nc1ccc(CCCCc2nnc(NC(=O)Cc3ccccn3)[se]2)nn1`, the Stability [1] was “Unstable” and the inhibition [2] was “inactive”.
For `C=CC(=O)Nc1ccc(CCCCc2nnc(NC(=O)Cc3cc4ccccc4n3C)s2)nn1`, the Stability [1] was “Unstable” and the inhibition [2] was “inactive”.
With `O=C(Cc1cccc(OC(F)(F)F)c1)Nc1ccc(CCCCc2nnc(NC(=O)Cc3ccccn3)s2)nn1` the Activity (HCT-116 [10]; time 2-24 hrs) was 17%, the Activity (HCT-116 [11]; time 2-24 hrs) was 14.1% and the Activity (HCT-116 [16]; time 2-24 hrs) was 19.1%. For the same compound, the inhibition [2] was “inactive”.
For `O=C(/C=C/c1cc(F)ccc1F)Nc1ccc(CCCCc2nnc(NC(=O)Cc3ccccn3)[se]2)nn1`, the Stability [1] was “Unstable” and the inhibition [2] was “inactive”.
